An excerpt weighted towards active compounds, which were near 1.6% of everything screened.
PKA-R1A activ – activators of PKA-R1A holoenzyme, primary screen, biochemical, fluorescence polarization, Cy5-IP20, bovine R1A, mouse PKAc | cAMP-dependent protein kinase type I-alpha regulatory subunit (Bos taurus) + … | PKA-R1A dissociation; scaled: DMSO 0%, 113 µM cGMP 100% | activation, % at 11.4 µM | 340,000 tested, 0.083% active;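 active = percent activation above the mean of all tested compounds plus 3 SD, cut at about 19% in these data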;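 note: higher means more PKAc released from R1A so a rise in polarization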
CSN deneddyl inh – inhibitors of CSN-mediated cullin deneddylation, primary screen, biochemical, fluorescence polarization, uHTS. COP9 signalosome complex subunit 5 (Homo sapiens), Q92905. Purified CSN, SCF-Nedd8-OG deneddylation. inhibition, % at 12.5 µM. 360,000 tested, 0.38% active;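 active = pattern-corrected inhibition above about 35%, with an unprinted fluorescence ratio check between 0.5 and 1.5, limit read from the data, passing the limit was not always enough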;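 note: 0% = enzyme with substrate and 100% = substrate without enzyme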
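Test system: purified human Csn5 enzyme expressed in HEK293T cells. Amount: 0.24 nM enzyme. Reagent: SCFSkp2-Nedd8OG substrate at 10 nM final. Schedule: 90 min incubation of compound, enzyme and substrate at room temperature. Detection: fluorescence polarization. Read-out: % inhibition of substrate cleavage by Csn5.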
PKA-R2B act – activators of PKA-R2B holoenzyme, primary screen, biochemical, fluorescence polarization, Cy5-IP20, human; cAMP-dependent protein kinase catalytic subunit beta (Homo sapiens) + cAMP-dependent …; PKA-R2B holoenzyme dissociation; R2B truncated from residue 108, S112A mutant; 0% DMSO only, 100% 113 µM cGMP; activation, % at 11.4 µM; 340,000 tested, 0.079% active; AID 504700, 2011;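 active = activation above a cutoff set at the mean over all compounds plus 3 SD, cut at about 18% in these data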;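 note: higher means more holoenzyme dissociation and a rise in polarization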
TPT1 inh – Candida albicans TPT1 enzyme inhibitors, primary screen, biochemical, fluorescence polarization. 300,000 tested, 0.81% active. tRNA 2'-phosphotransferase TPT1 (Candida albicans SC5314). recombinant caTPT1, FP RNA substrate dephosphorylation. AID 1962, 2009. inhibition, % at 5 µM;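 active = inhibition above the mean of all tested compounds plus 3 SD, set per screening campaign, cut at about 24% in these data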;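 note: plate controls were DMSO alone for no effect and ferristatin control at 100 nM for full effect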
HNF4A DNA FP – change in binding of human HNF4A to DNA, primary screen, biochemical, fluorescence polarization, FITC-DNA. 1 h. AID 1224865, 2016. activity change, % at 10 µM. 360,000 tested, 0.3% active; in the data active = activity change above about 30%, passing the limit was not always enough
Rpn11 block – Rpn11 (PSMD14) deubiquitinase inhibitors, primary screen, biochemical, fluorescence polarization, uHTS; 26S proteasome non-ATPase regulatory subunit 14 (Homo sapiens), O00487; human 26S proteasome, Ub4-pepOG fluorescence polarization; 20S core pre-blocked with epoxomicin; calls only at 20 µM; 360,000 tested, 0.59% active; AID 588493, 2011;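 active = inhibition at 20 µM, scaled to each plate's controls, above about 33%, limit read from the data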
Target sequence (O00487 whole entry, looked up): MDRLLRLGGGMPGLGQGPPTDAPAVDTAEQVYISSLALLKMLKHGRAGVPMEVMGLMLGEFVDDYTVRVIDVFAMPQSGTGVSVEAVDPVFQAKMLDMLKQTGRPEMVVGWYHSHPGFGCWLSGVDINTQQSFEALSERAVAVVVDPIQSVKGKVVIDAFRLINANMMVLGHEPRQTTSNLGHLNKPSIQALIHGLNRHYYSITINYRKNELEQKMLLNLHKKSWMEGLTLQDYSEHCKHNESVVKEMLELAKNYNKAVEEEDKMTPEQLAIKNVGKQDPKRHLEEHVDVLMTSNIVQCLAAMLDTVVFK
caTPT1 confirm – Candida albicans TPT1 inhibitors, confirmation, biochemical, fluorescence polarization, triplicate; shares compounds with TPT1 inh; AID 2149, 2009; 2,400 tested, 74% active; recombinant caTPT1, RNase T1 coupled; inhibition, % at 5 µM;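 active = inhibition above the primary screen limit, the mean inhibition of all tested compounds plus 3 SD, cut at about 25% in these data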
RNase T1 inh – RNase T1 inhibitors, counter-screen for TPT1 inhibitor project, biochemical, fluorescence polarization; AID 2153, 2009; 2,400 tested, 83% active; inhibition, % at 5 µM; shares compounds with TPT1 inh; RNase T1 cleavage, 1536-well;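 active = inhibition above the solvent-only control well mean plus 3 SD, limit set per screening run, cut at about 23% in these data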;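 note: plate controls were DMSO wells with enzyme for no effect and wells without RNase T1 for full effect; inhibitors block cleavage so intact labeled substrate keeps polarization high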
Target sequence (P00651 whole entry, looked up): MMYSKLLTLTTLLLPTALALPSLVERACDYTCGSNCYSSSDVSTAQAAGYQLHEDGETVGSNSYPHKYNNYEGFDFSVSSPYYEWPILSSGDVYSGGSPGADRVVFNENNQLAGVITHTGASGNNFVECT
Numbers without * were called inactive; i = inactive; . = no result given; + = active, no number.

SMILES | PKA-R1A activ | CSN deneddyl inh | PKA-R2B act | TPT1 inh | HNF4A DNA FP | Rpn11 block | caTPT1 confirm | RNase T1 inh
CC[C@H](C)[C@H](NC(=O)OCc1ccccc1)C(=O)Nc1ccc(NC(C)=O)cc1 | -16.8 | -6.7 | -0.9 | 1.5 | 0.3 | i | . | .
CC(C)(C)c1ccc(COc2ccsc2C(=O)O)cc1 | -9.7 | 4.0 | 5.3 | -2.3 | -4.9 | i | . | .
NC(=O)c1sc2nc3c(c(-c4ccco4)c2c1N)CCC3 | 3.9 | 20.5 | -4.8 | 0.3 | -6.6 | i | . | .
COc1ccc(O)c(C(=O)c2cc(C#N)c(=O)n(-c3ccc(Cl)cc3)c2)c1 | -18.6 | 35.7* | -3.7 | 48.0* | 28.9 | . | 61.7* | 59.7*
C#CCOCCOCCOCCNc1nc(N2CCN(C(=O)CCCCCCCCCCNC(=O)[C@H](CO)n3cc(CCCSC)nn3)CC2)nc(N2CCN(C(=O)CCCCCCCCCCNC(=O)[C@H](CCCN=C(N)N)n3cc(C[C@@H](C)CC)nn3)CC2)n1 | 7.6 | 130.6* | 13.8 | -2.6 | 278.6 | + | . | .
Cc1c(N=C2N=C(NC(=O)c3cccs3)c3ccccc32)c(=O)n(-c2ccccc2)n1C | 2.4 | 33.8 | -5.6 | 84.6* | 48.1 | . | 112.9* | 113.1*
NC(=O)c1cc2ccccc2o/c1=N/NC(=O)c1cccs1 | -2.9 | -3.9 | 13.6 | 2.1 | -5.8 | i | . | .
COc1cc(N2CCCC2)c(OC)cc1/C=C(/C#N)c1ccc(F)cc1 | -2.2 | 23.3 | -4.3 | 143.1* | 82.1 | . | 132.5* | 134.2*
CC[n+]1ccc(/C=C/c2c[nH]c3ccccc23)cc1 | -7.5 | 65.8 | -0.7 | 63.6* | 83.4 | . | 60.1* | 67.0*
CC1=CC(=O)CC(C)(C)[C@@]1(O)/C=C/[C@@H](C)O[C@@H]1O[C@H](CO)[C@@H](O)[C@H](O)[C@H]1O | -12.6 | 5.6 | -9.2 | . | -1.7 | i | . | .
CCCCCCc1cc2cc(-c3nnc(-c4cc(OC)c(OC)c(OC)c4)o3)c(=O)oc2cc1O | . | . | . | 118.5* | . | . | 130.3* | 120.8*
CCCCCCc1cc2cc(-c3nnc(-c4ccccc4O)o3)c(=O)oc2cc1O | -0.2 | -73.1 | 2.5 | 121.3* | -98.1 | . | 113.7* | 112.8*
Cc1nn(C)cc1CN(C)C(=O)c1cc(-c2ccccc2)nc2ccc(Br)cc12 | -7.3 | 0.4 | 4.9 | -0.9 | 5.0 | i | . | .
COc1cc(C(=O)NCC(=O)N/N=C/c2cccnc2)cc(OC)c1OC | -9.6 | 3.8 | -6.6 | 0.1 | 0.7 | i | . | .
O=C(CCN1C(=O)/C(=C/c2cccs2)SC1=S)N1CCCCC1 | -9.9 | 8.5 | 13.1 | 33.4* | 9.9 | i | 34.3* | 46.4*
CN1/C(=C\C=C(/C#N)C(=O)Nc2ccccc2F)C(C)(C)c2ccccc21 | -7.8 | 123.2 | -0.8 | 123.1* | 101.6 | . | 94.6* | 92.9*
CCOC(=O)C(=O)NCC(c1cccs1)S(=O)(=O)c1ccc(F)cc1 (stereo unspecified) | 3.6 | 4.5 | -0.1 | 4.9 | -1.2 | i | . | .
CCN(CC)S(=O)(=O)c1ccc(N2CCCC2)c(NC(=O)C2=NN(c3ccccc3)C(=O)CC2)c1 | -12.7 | 5.4 | -2.7 | . | -2.0 | i | . | .
COC(=O)Cc1c(O)ccn(CCc2c[nH]c3ccccc23)c1=O | -3.3 | 73.5* | 11.8 | -1.0 | 5.4 | i | . | .
Cc1cccc(CN2C(=O)N/C(=C/c3ccc(C)s3)C2=O)c1 | -5.7 | 16.5 | 9.8 | 97.7* | 35.1* | . | 86.8* | 95.4*
CCN1C/C(=C/c2ccc(N3CCOCC3)cc2)C(=O)/C(=C/c2ccc(N3CCOCC3)cc2)C1 | -1.9 | 33.3 | 9.4 | 98.7* | 0.7 | . | 97.4* | 93.1*
O=Cc1ccc(N2N=C(c3ccccc3)CC2c2ccccc2)cc1 (stereo unspecified) | 12.6 | 2.7 | 5.6 | 6.9 | -2.8 | i | . | .
O=C1NC(Cc2ccc(O)cc2)c2nc3ccccc3c(=O)n2-c2ncccc21 (stereo unspecified) | 4.5 | -0.7 | 5.9 | . | -2.1 | i | . | .
CCCc1cc(=O)n2nc(N3CCC(C(=O)N4CCN(c5ccc(OC)cc5)CC4)CC3)sc2n1 | -10.3 | -0.1 | -2.5 | -2.4 | 2.8 | i | . | .
O=C(NCc1ccccc1)c1cc(S(=O)(=O)N2CCOCC2)ccc1F | -12.8 | 9.4 | -0.1 | 48.2* | 17.2 | i | 39.8* | 51.6*
SMILES | PKA-R1A activ | CSN deneddyl inh | PKA-R2B act | TPT1 inh | HNF4A DNA FP | Rpn11 block | caTPT1 confirm | RNase T1 inh
CN(C)c1ccc(/C=C2\SC(=O)N(CC(O)Cn3c4ccccc4c4ccccc43)C2=O)cc1 (stereo unspecified) | -13.6 | -5.5 | -3.6 | 75.9* | 6.2 | i | 51.6* | 71.9*
COc1ccc(C(=O)OCC(N)=O)cc1[N+](=O)[O-] | -8.1 | -5.1 | -22.2 | 1.6 | 0.0 | i | . | .
CC1CN(C(=O)CSc2nnc(C3CCCCC3)n2N)CC(C)O1 (stereo unspecified) | 4.1 | -4.7 | -2.2 | . | -2.1 | i | . | .
O=C(/C=C/c1cn(CC(O)CN2CCOCC2)c2ccccc12)c1cccs1 (stereo unspecified) | . | . | . | 62.9* | . | . | 81.8* | 88.0*
Cc1ccc2c(C)nc(/N=C(\N)NC(=O)N3c4ccccc4Sc4ccccc43)nc2c1 | -1.8 | 2.2 | 1.7 | 0.5 | 4.1 | i | . | .
COc1cccc(S(=O)(=O)Nc2ccc(C(=O)NCc3ccco3)cc2)c1 | 2.1 | 4.6 | -2.0 | 28.5* | -1.9 | i | 6.0 | 9.2
Cn1c(SCC(=O)N2CCCC2)nc2c(c1=O)SCC2 | -4.8 | -0.8 | 2.3 | . | 1.6 | i | . | .
O=c1c(Cc2ccc(F)cc2)c(O)ccn1CCc1ccccn1 | -9.7 | -9.7 | -3.3 | -1.9 | 0.3 | i | . | .
O=C(O)c1ccc(N/N=C/c2ccc(-c3cccc(Cl)c3)o2)cc1 | -11.5 | 7.2 | 3.3 | 3.0 | 0.6 | i | . | .
Cc1cc(=O)n2[nH]c(-c3ccc(C(C)(C)C)cc3)cc2n1 | -11.7 | 1.2 | -3.4 | -2.0 | 8.2 | i | . | .
CCOc1ccccc1NC(=O)Cn1nnc(-c2ccc(OCC)c(OCC)c2)n1 | -9.7 | -0.5 | -11.7 | -0.3 | -0.6 | i | . | .
